# STEP block – STEP (human) phosphatase inhibition; inhibition, % at 20 µM; recombinant STEP, OMFP fluorogenic substrate, fluorescence; P54829; actives 0.25% (n = 360,000);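 active = inhibition at 20 µM, scaled per plate between control wells, above about 37%, limit read from the data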
#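 Measure: Control-normalized % inhibition with plate pattern correction | Test system: STEP phosphatase, cell-free reaction | Medium: pH 6.0 Bis-Tris with DTT and Tween 20 | Technique: Fluorescence, 480/540 nm | Times: Reaction 20 min, ambient temperature | Doses: Single compound dose of 20 µM, 1% DMSO final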
# SUMO1-SIM PPI – modulators of human SUMO1-mediated protein-protein interactions; actives 0.33% (n = 360,000); P63165; SUMO1 binding to a labelled peptide, TR-FRET, 1 h; inhibition, % at 20 µM; in the data active = inhibition above about 37%
# Target sequence (P63165 whole entry, looked up): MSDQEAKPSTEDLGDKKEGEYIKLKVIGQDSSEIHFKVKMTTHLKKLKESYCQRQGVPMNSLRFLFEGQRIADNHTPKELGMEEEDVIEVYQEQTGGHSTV
# DNMT1 inh – inhibitors of human DNMT1; inhibition (reported as % activation of signal), % at 10 µM; actives 0.83% (n = 360,000); P26358; DNMT1 molecular beacon, Hinp1I cleavage, fluorescence; in the data active = inhibition above about 50%
# LMPTP inh – LMPTP (human) inhibition; P24666; recombinant LMPTP-A, OMFP fluorogenic substrate, fluorescence intensity; inhibition, % at 20 µM; actives 0.22% (n = 360,000); AID 651560;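 active = compounds that cut the enzyme signal by at least half of the control window in the single-dose screen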
# Target sequence (P24666 whole entry, looked up): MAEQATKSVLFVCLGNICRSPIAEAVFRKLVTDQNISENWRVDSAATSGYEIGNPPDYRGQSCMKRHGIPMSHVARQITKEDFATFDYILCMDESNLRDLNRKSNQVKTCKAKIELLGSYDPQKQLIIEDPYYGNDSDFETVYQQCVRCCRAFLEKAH
#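 Material: LMPTP-A; amount: 0.625 nM enzyme; doses: single 20 µM dose; times: reaction 50 min, room temperature, dark; technique: fluorescence intensity of OMFP turnover product; benchmarks: no-enzyme and uninhibited controls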
# Scp-1 inhibitor – blocks human Scp-1 phosphatase activity | AID 493091 | actives 0.88% (n = 340,000) | Recombinant Scp1, phosphopeptide, malachite green phosphate absorbance | Q9GZU7 | inhibition, % at 20 µM;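 active = inhibition above about 50% at 20 µM, limit read from the data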
# Target sequence (Q9GZU7 76-261 limits assumed): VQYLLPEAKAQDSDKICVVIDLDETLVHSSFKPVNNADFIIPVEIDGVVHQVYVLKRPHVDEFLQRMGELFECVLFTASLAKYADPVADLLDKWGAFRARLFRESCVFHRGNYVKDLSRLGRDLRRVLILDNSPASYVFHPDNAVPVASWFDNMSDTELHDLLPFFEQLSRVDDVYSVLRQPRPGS
#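 Material: truncated SCP-1 phosphatase (76-261aa) / Buffer or medium: 50 mM Tris acetate pH 5.5, 0.005% Tween-20, 10 mM MgCl2 / Compound dosing: one concentration, 20 µM, with 1.0% DMSO / Incubation: 45 min room-temperature reaction, 5 min colour, 30 min stabiliser / Detection: colorimetric free-phosphate detection, absorbance 630 nm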
# GRK2 aptamer HTS – inhibitors of human GRK2 displacing RNA aptamer | P25098 | bead flow cytometry, FAM-aptamer displacement from GRK2 | inhibition of aptamer binding, % at 10 µM | actives 0.59% (n = 330,000);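 active = inhibition of aptamer binding above 40%, roughly 3 SD of noise, on plates passing a quality check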;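 also: median bead fluorescence of bound FAM aptamer so fluorescent compounds give negative values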
# Scp1 confirm – Scp-1 (human) inhibition, single-dose confirmed; inhibition, % at 20 µM; shares compounds with Scp-1 inhibitor; recombinant SCP-1 catalytic domain, phosphate release, malachite green absorbance; actives 61% (n = 2,500)
# Scp-1 MG ctr – colorimetric interference in Scp-1 counter-screen | AID 540313 | Colorimetric interference counterscreen, malachite green absorbance 630 nm | apparent inhibition (interference), % at 20 µM | 2,500 tested, under 10 active | shares compounds with Scp-1 inhibitor;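 also: compounds added after enzyme reaction finished so only phosphate colour detection is probed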
# Scp1 DSF – Scp-1 (human) binding by thermal shift | shares compounds with Scp-1 inhibitor | Recombinant SCP1, Sypro Orange thermal shift Tm | thermal shift relative to vanadate control, % at 40 µM | actives 25% (n = 1,500) | AID 540329;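 active = substances whose mean melting-temperature shift, as a percentage of the reference inhibitor's shift, reaches about 5.3%, limit read from the data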
# Hits are given with their value; n = inactive; x = not tested or not shown. Shown are actives, neighbours in structure and some others; about 2.1% of the full set was active somewhere.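 The calls were made as follows, unless noted: active = inhibition of at least 30% at 20 µM; inactive = the rest.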
SMILES,STEP block,SUMO1-SIM PPI,DNMT1 inh,LMPTP inh,Scp-1 inhibitor,GRK2 aptamer HTS,Scp1 confirm,Scp-1 MG ctr,Scp1 DSF
C[C@H](CO)N1C[C@H](C)[C@@H](CN(C)Cc2ccc(C(=O)O)cc2)Oc2c(NS(=O)(=O)c3cn(C)cn3)cccc2C1=O,n,n,n,n,62,n,n,n,x
O=C1NC[C@@H](CCCCN2C[C@H](Cc3ccc(O)cc3)N(CC3CCCCC3)C(=O)C2=O)N(CCc2ccccc2)C1=O,x,n,x,n,x,x,x,x,x
COc1ccccc1-c1nnc2sc(-c3cnccn3)nn12,n,n,n,n,70,n,56,n,5.8
C/C=C/C=C/C(=O)N1CC2(CC(c3cccc(NC(=O)/C=C/C)c3)=NO2)C[C@@H]1C(N)=O (stereo not given in full),n,n,n,n,56.0,n,n,n,x
CN(Cc1ccccc1)C(=O)COC(=O)CCC(=O)c1ccc(Cl)cc1,n,n,n,n,n,n,x,x,x
COc1cc(/C=C/c2cccc[n+]2C)ccc1OCC(=O)Nc1ccccc1C,n,n,n,n,52,n,n,n,x
CCCn1c(CN(C)Cc2ccccc2)nc2c1c(=O)n(C)c(=O)n2C,n,n,n,n,n,n,x,x,x
CCn1c(SCC(=O)N/N=C/C(C)=C\c2ccco2)nnc1-c1ccccc1,n,n,n,n,76,n,60,n,n
CNC(C)C(=O)NC(C(=O)N1CCCC1C(=O)NC1CCCc2ccccc21)C(C)C (stereo not given),n,n,n,n,n,n,x,x,x
O=C(N/N=C\c1cccnc1)c1cc(-c2ccc(Cl)s2)[nH]n1,n,n,n,n,62,n,53,n,n
O=C1NC(c2ccccc2)=C(c2ccc3ccccc3n2)C(c2ccccc2)N1 (stereo not given),n,n,n,n,58.9,n,n,n,x
CCN(CC)CCNC(C(=O)Nc1cc(C(F)(F)F)ccc1Cl)c1ccccc1 (stereo not given),n,n,n,n,90.8,n,90.9,n,n
c1ccc(NCCC2OCC3(CO2)COC(CCNc2ccccc2)OC3)cc1 (stereo not given),n,n,n,n,n,x,x,x,x
Cc1ccc(NC(=O)CSc2ccccc2NC(=O)c2ccccc2Cl)cc1Cl,n,n,n,n,90,n,63,n,n
CCOC(=O)C1=C[C@@H](C(C)(C)C)N(S(=O)(=O)c2ccc(C)cc2)[C@H]1c1cccc(Cl)c1,n,n,n,n,x,x,x,x,x
C=CCNC(=O)COC(=O)c1c2c(nc3ccccc13)CCC2,n,n,n,n,66,n,65,n,9.5
CCCN1CCN(C(=O)c2ccc(CS(=O)c3ccc(Br)cc3)o2)CC1 (stereo not given),n,n,n,n,x,x,x,x,x
CCCc1nc2oc3ccccc3c(=O)c2c(=O)n1-c1ccc(C)cc1,n,n,n,n,n,n,x,x,x
CC1(C(=O)NS(=O)(=O)c2cccc(F)c2)CCN1C(=O)CCc1ccccc1 (stereo not given),n,n,n,n,x,x,x,x,x
CC(=O)Nc1ccc(S(=O)(=O)NCC(=O)NNC(=O)COc2ccccc2Cl)cc1,n,n,n,n,n,n,n,n,x
CC(C)C(=O)Nc1ccc(C(=O)N/N=C/C2CC3C=CC2C3)cc1 (stereo not given),n,39.8,n,n,n,n,x,x,x
COc1cc(NC(=O)c2ccc3c(c2)C(=O)N(CCC(C)C)C3=O)c(C(=O)O)cc1OC,61,n,n,n,72,n,60,n,6.1
CC[N+]1(CC(O)COC2CC(C)CC(C)(C)C2)CCOCC1 (stereo not given),n,n,n,n,105,n,91,n,n
Cc1ccccc1C(=O)OCC(=O)NCc1ccco1,n,n,n,n,53.4,n,n,n,x
Cc1ccc(C(=O)Nc2cccc(C(=O)N3CCOCC3)c2)cc1Cl,n,n,n,n,n,n,x,x,x
SMILES,STEP block,SUMO1-SIM PPI,DNMT1 inh,LMPTP inh,Scp-1 inhibitor,GRK2 aptamer HTS,Scp1 confirm,Scp-1 MG ctr,Scp1 DSF
Cc1ccc(C(=O)N/N=C\c2cccc(OC(=O)c3cccc(F)c3)c2)cn1,n,n,n,n,n,n,x,x,x
O=C(N/N=C/c1ccc(Cl)cc1)c1cc2c(s1)-c1ccccc1CC2,n,n,n,n,101,n,64,n,n
CCc1nnc(NC(=O)CC(C)c2ccccc2)s1 (stereo not given),n,n,n,n,58,n,n,n,x
CC(C)c1ccc(-c2c(C#N)c(N)nc3c2CCCCC3)cc1,n,n,n,n,100,n,n,n,x
COc1cc(CC2COC(c3ccc(O)c(OC)c3)C2COC(C)=O)ccc1O (stereo not given),n,n,63.2,n,85.3,n,61.1,n,n
O=C(NNC(=O)c1ccc(NC(=O)c2ccccc2)cc1)c1ccccc1,n,n,n,n,62,n,n,n,x
O=C(NCc1ccc(Cl)c(Cl)c1)c1cc(C2CCCCN2C(=O)c2cccs2)on1 (stereo not given),n,n,n,n,x,x,x,x,x
Fc1ccc(Sc2ccccc2CNC2=NCCN2)cc1,n,n,n,n,52,n,84,n,n
O=C(CSc1nc2ccccc2[nH]1)NC1CCCC1,n,n,n,n,62,n,45,n,n
CCCC(NC(=O)Cc1c(C)c2cc3c(C)c(C)oc3c(C)c2oc1=O)C(=O)N[C@@H](Cc1ccccc1)C(=O)O (stereo not given in full),n,n,n,n,98,n,88,n,n
O=C(COC(=O)c1ccccc1Nc1ccccc1)c1ccccc1,n,n,n,n,n,n,x,x,x
Cc1cc(F)ccc1C(O)c1ncc(-c2ccccc2F)[nH]1 (stereo not given),n,n,n,n,x,x,x,x,x
COc1ccccc1-c1sc2cc3c(cc2c1C#CC1(O)CCCCC1)OCO3,n,n,n,n,56,n,n,n,x
C/C=C(/C)C(=O)Nc1cccc(C2=NOC3(C2)C[C@H](C(N)=O)N(C(=O)c2ccc(Cl)cc2)C3)c1 (stereo not given in full),n,n,n,n,n,n,x,x,x
CCOC(=O)c1ccc2c(c1)nc(-c1ccccn1)n2CC,n,n,n,n,n,n,x,x,x
O=C(N/N=C/c1ccc2c(c1)OCO2)c1sc2cccc(Cl)c2c1Cl,n,n,n,n,n,n,x,x,x
NC(=O)C[n+]1cccc(C(=O)Nc2ccccc2)c1,n,n,n,n,90,n,n,n,x
COc1ccc(C(=O)NCCc2c[nH]c3ccc(OC)cc23)cc1,n,n,n,n,n,n,x,x,x

# Bioassay records deposited in PubChem BioAssay by several laboratories.
